Test results reported in ChEMBL document CHEMBL5143669, “Stapled peptides as scaffolds for developing radiotracers for intracellular targets: Preliminary evaluation of a radioiodinated MDM2-binding stapled peptide in the SJSA-1 osteosarcoma model” (Bioorg Med Chem Lett, 2022).

What was measured:
[1] = Biodistribution in Stomach of athymic mouse xenografted with human SJSA-1 cells at 166.5 kBq, iv after 2 hrs by automated gamma counting method; type: ADME, organism-based; settings: in vivo
Outline: (§1)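 Athymic mice bearing flank SJSA-1 xenografts received 125I-SIB-labeled peptide (166.5 kBq, 100 μL) by tail vein; groups of five per time point. Tumor, blood and organs were taken at 0.5–24 h and counted by gamma counter; values expressed as %ID/g.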

[2] = Biodistribution in Urinary bladder of athymic mouse xenografted with human SJSA-1 cells at 166.5 kBq, iv after 30 mins by automated gamma counting method; type: ADME, organism-based; settings: in vivo, 0.5 h; outline: as §1
[3] = Biodistribution in Muscle of athymic mouse xenografted with human SJSA-1 cells at 166.5 kBq, iv after 24 hrs by automated gamma counting method; type: ADME, organism-based, Muscle tissue; settings: in vivo
Outline: (§2)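 125I-labeled peptide (166.5 kBq in 100 μL) was injected via tail vein into athymic mice bearing flank SJSA-1 xenografts, n = 5 per time point. Tumors, blood and major organs were gamma-counted at 0.5, 2, 6 and 24 h post-injection. Values are %ID/g.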

[4] = Stability in human serum assessed as intact peptide level at 37 degC incubated for 1 hr by RP-HPLC analysis; type: ADME, cell-free; settings: read-out: Drug uptake
Outline: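 125I-labeled peptide was incubated in human serum at 37 °C for up to 72 h. Aliquots were run by RP-HPLC (RP-18 column, ethanol/0.05 M sodium acetate pH 5.5 gradient, 1 mL/min), and intact peptide was expressed as percentage of injected activity.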

[5] = Biodistribution in Urinary bladder of athymic mouse xenografted with human SJSA-1 cells at 166.5 kBq, iv after 6 hrs by automated gamma counting method; type: ADME, organism-based; settings: in vivo; outline: as §1
[6] = Biodistribution in Heart of athymic mouse xenografted with human SJSA-1 cells at 166.5 kBq, iv after 24 hrs by automated gamma counting method; type: ADME, organism-based; settings: in vivo; outline: as §2
[7] = Biodistribution in Bone of athymic mouse xenografted with human SJSA-1 cells at 166.5 kBq, iv after 24 hrs by automated gamma counting method; type: ADME, organism-based, Bone element; settings: in vivo; outline: as §2
[8] = Biodistribution in Skin of athymic mouse xenografted with human SJSA-1 cells at 166.5 kBq, iv after 30 mins by automated gamma counting method; type: ADME, organism-based, Skin of body; settings: in vivo, 0.5 h; outline: as §2
[9] = Biodistribution in Large intestine of athymic mouse xenografted with human SJSA-1 cells at 166.5 kBq, iv after 6 hrs by automated gamma counting method; type: ADME, organism-based; settings: in vivo; outline: as §2
[10] = Biodistribution in Lung of athymic mouse xenografted with human SJSA-1 cells at 166.5 kBq, iv after 2 hrs by automated gamma counting method; type: ADME, organism-based; settings: in vivo; outline: as §2
[11] = Biodistribution in Tumor of athymic mouse xenografted with human SJSA-1 cells at 166.5 kBq, iv after 24 hrs by automated gamma counting method; type: ADME, organism-based, Neoplasm; settings: in vivo; outline: as §1
[12] = Biodistribution in Blood of athymic mouse xenografted with human SJSA-1 cells at 166.5 kBq, iv after 24 hrs by automated gamma counting method; type: ADME, organism-based; settings: in vivo; outline: as §2
[13] = Biodistribution in Stomach of athymic mouse xenografted with human SJSA-1 cells at 166.5 kBq, iv after 30 mins by automated gamma counting method; type: ADME, organism-based; settings: in vivo, 0.5 h; outline: as §1
[14] = Biodistribution in Liver of athymic mouse xenografted with human SJSA-1 cells at 166.5 kBq, iv after 6 hrs by automated gamma counting method; type: ADME, organism-based; settings: in vivo; outline: as §2
[15] = Biodistribution in Lung of athymic mouse xenografted with human SJSA-1 cells at 166.5 kBq, iv after 6 hrs by automated gamma counting method; type: ADME, organism-based; settings: in vivo; outline: as §2
[16] = Drug uptake in MDM2-amplified human SJSA-1 cells expressing wild type p53 assessed as released into supernatant incubated for 0.5 hrs subsequently re-incubating the cells with fresh medium for up to 2 hrs; type: ADME, cell-based; settings: sjsa-1, 0.5 h
Outline: (§3)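 SJSA-1 cells were loaded with 125I-labeled peptide for 1 h, then reincubated in fresh medium for 0.5–2 h. Cell-retained activity and cumulative release into the supernatant were expressed as percentage of initially bound activity.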

[17] = Biodistribution in Urinary bladder of athymic mouse xenografted with human SJSA-1 cells at 166.5 kBq, iv after 2 hrs by automated gamma counting method; type: ADME, organism-based; settings: in vivo; outline: as §1
[18] = Biodistribution in Brain of athymic mouse xenografted with human SJSA-1 cells at 166.5 kBq, iv after 2 hrs by automated gamma counting method; type: ADME, organism-based; settings: in vivo; outline: as §2
[19] = Biodistribution in Small intestine of athymic mouse xenografted with human SJSA-1 cells at 166.5 kBq, iv after 30 mins by automated gamma counting method; type: ADME, organism-based; settings: in vivo, 0.5 h; outline: as §2
[20] = Biodistribution in Liver of athymic mouse xenografted with human SJSA-1 cells at 166.5 kBq, iv after 30 mins by automated gamma counting method; type: ADME, organism-based; settings: in vivo, 0.5 h; outline: as §2
[21] = Biodistribution in Small intestine of athymic mouse xenografted with human SJSA-1 cells at 166.5 kBq, iv after 6 hrs by automated gamma counting method; type: ADME, organism-based; settings: in vivo; outline: as §2
[22] = Biodistribution in Heart of athymic mouse xenografted with human SJSA-1 cells at 166.5 kBq, iv after 6 hrs by automated gamma counting method; type: ADME, organism-based; settings: in vivo; outline: as §2
[23] = Biodistribution in Stomach of athymic mouse xenografted with human SJSA-1 cells at 166.5 kBq, iv after 24 hrs by automated gamma counting method; type: ADME, organism-based; settings: in vivo; outline: as §1
[24] = Drug uptake in MDM2-amplified human SJSA-1 cells expressing wild type p53 assessed as initially bound radioactivity incubated for 1 hrs subsequently re-incubating the cells with fresh medium for up to 2 hrs; type: ADME, cell-based; settings: sjsa-1, 1 h; outline: as §3
[25] = Biodistribution in Thyroid of athymic mouse xenografted with human SJSA-1 cells at 166.5 kBq, iv after 6 hrs by automated gamma counting method; type: ADME, organism-based, Thyroid gland; settings: in vivo; outline: as §1
[26] = Biodistribution in Brain of athymic mouse xenografted with human SJSA-1 cells at 166.5 kBq, iv after 24 hrs by automated gamma counting method; type: ADME, organism-based; settings: in vivo; outline: as §2
[27] = Biodistribution in Liver of athymic mouse xenografted with human SJSA-1 cells at 166.5 kBq, iv after 2 hrs by automated gamma counting method; type: ADME, organism-based; settings: in vivo; outline: as §2
[28] = Biodistribution in Blood of athymic mouse xenografted with human SJSA-1 cells at 166.5 kBq, iv after 2 hrs by automated gamma counting method; type: ADME, organism-based; settings: in vivo; outline: as §2
[29] = Drug uptake in MDM2-amplified human SJSA-1 cells expressing wild type p53 at 5 to 50 uM incubated for 60 mins; type: ADME, cell-based; settings: sjsa-1, 1 h, dose 5-50 µM
Outline: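 For uptake kinetics, SJSA-1 cells in serum-free RPMI-1640 were incubated 30–120 min with 125I-labeled peptide, with or without 50 μM unlabeled parent peptide. Cells were washed with PBS and lysed, and uptake was normalized to protein (%/mg protein). Triplicates, mean ± SD.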

[30] = Biodistribution in Spleen of athymic mouse xenografted with human SJSA-1 cells at 166.5 kBq, iv after 30 mins by automated gamma counting method; type: ADME, organism-based; settings: in vivo, 0.5 h; outline: as §2
[31] = Biodistribution in Urinary bladder of athymic mouse xenografted with human SJSA-1 cells at 166.5 kBq, iv after 24 hrs by automated gamma counting method; type: ADME, organism-based; settings: in vivo; outline: as §1
[32] = Biodistribution in Lung of athymic mouse xenografted with human SJSA-1 cells at 166.5 kBq, iv after 24 hrs by automated gamma counting method; type: ADME, organism-based; settings: in vivo; outline: as §2
[33] = Biodistribution in Muscle of athymic mouse xenografted with human SJSA-1 cells at 166.5 kBq, iv after 6 hrs by automated gamma counting method; type: ADME, organism-based, Muscle tissue; settings: in vivo; outline: as §2

- Drug uptake [1]: 0.53 % ID/g
- Drug uptake [2]: 0.61 % ID/g
- Drug uptake [3]: 0.16 % ID/g
- remaining at 1 h [4]: 98.2%
- Drug uptake [5]: 0.95 % ID/g
- Drug uptake [6]: 0.37 % ID/g
- Drug uptake [7]: 0.16 % ID/g
- Drug uptake [8]: 0.57 % ID/g
- Drug uptake [9]: 4.44 % ID/g
- Drug uptake [10]: 2.72 % ID/g
- Drug uptake [11]: 0.36 % ID/g
- Drug uptake [12]: 0.62 % ID/g
- Drug uptake [13]: 0.34 % ID/g
- Drug uptake [14]: 11.41 % ID/g
- Drug uptake [15]: 2.49 % ID/g
- Drug uptake [16]: 16.9%
- Drug uptake [17]: 0.58 % ID/g
- Drug uptake [18]: 0.25 % ID/g
- Drug uptake [19]: 0.43 % ID/g
- Drug uptake [20]: 13.52 % ID/g
- Drug uptake [21]: 3.84 % ID/g
- Drug uptake [22]: 2.14 % ID/g
- Drug uptake [23]: 0.84 % ID/g
- Drug uptake [24]: 72.8%
- Drug uptake [25]: 1.19 % ID/g
- Drug uptake [26]: 0.02 % ID/g
- Drug uptake [27]: 18.41 % ID/g
- Drug uptake [28]: 6.84 % ID/g
- Drug uptake [29]: 142 %/mg protein
- Drug uptake [30]: 1.29 % ID/g
- Drug uptake [31]: 0.29 % ID/g
- Drug uptake [32]: 0.33 % ID/g
- Drug uptake [33]: 0.25 % ID/g
Structure (SMILES): CC(=O)NC(CCCCNC(=O)c1cccc([125I])c1)C(=O)NCCCCCC(=O)N[C@H](C(=O)N[C@@H](CO)C(=O)N[C@@H](Cc1ccccc1)C(=O)N[C@@]1(C)CCCCCC/C=C/CCC[C@@](C)(C(=O)N[C@@H](CCC(=O)O)C(=O)N[C@@H](CC(N)=O)C(=O)N[C@@H](Cc2ccccc2)C(N)=O)NC(=O)[C@H](CC(C)C)NC(=O)[C@H](CC(C)C)NC(=O)[C@H](C)NC(=O)[C@H](Cc2c[nH]c3ccccc23)NC(=O)[C@H](Cc2ccc(O)cc2)NC(=O)[C@H](CCC(=O)O)NC1=O)[C@@H](C)O (stereo partly drawn)
